ChEMBL document CHEMBL1828551, “Synthesis, biochemical and molecular modelling studies of antiproliferative azetidinones causing microtubule disruption and mitotic catastrophe” (Eur J Med Chem, 2011)
The source made the active and inactive calls. No cut-off for these calls is given here.

Tests used:
[1] = test system: MCF7; test: Antiproliferative activity against ER expressing human MCF7 cells after 72 hrs by MTT assay; format: functional, cell-based; conditions: MCF7, 72 h
In short: (§1)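 Cells seeded at 2.5×10^4 cells/mL, held 24 h at 37°C, then dosed from ethanol stocks over 1 nM–100 μM for 72 h; vehicle 1% v/v ethanol. MTT added to 1 mg/mL final, 2 h in dark at 37°C, DMSO solubilisation 20 min RT, absorbance read. Viability set relative to untreated controls; IC50 from % viability vs concentration. Triplicate wells, ≥3 experiments, mean ± SEM. MCF-7 grown in MEM with 10% FBS, 2 mM glutamine and 1% non-essential amino acids; MDA-MB-231 grown in DMEM with 10% FBS and 2 mM glutamine.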

[2] = test system: MDA-MB-231; test: Antiproliferative activity against ER-independent human MDA-MB-231 cells after 72 hrs by MTT assay; format: functional, cell-based; conditions: MDA-MB-231, 72 h; in short: as §1
[3] = test system: MDA-MB-231; test: Antiproliferative activity against ER-independent human MDA-MB-231 cells assessed as cell death at 10 uM after 72 hrs by LDH assay
[4] = species on record: Bos taurus; test: Inhibition of bovine tubulin polymerization at 10 uM after 60 mins by spectrophotometric analysis
In short: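 Purified bovine brain tubulin in G-PEM buffer (80 mM PIPES pH 6.9, 0.5 mM MgCl2, 1 mM EGTA, 1 mM GTP, 10.2% glycerol) was mixed with drug at 10 μM or 1% ethanol vehicle. Assembly was started by warming from 4 to 37°C and turbidity read at 340 nm every 30 s for 60 min at 37°C. Run in triplicate.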

[5] = test system: MCF7; test: Effect on microtubule network in human MCF7 cells assessed as microtubule depolymerization at 500 nM after 16 hrs by confocal microscopic analysis; format: functional, cell-based
In short: (§2)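 MCF-7 cells seeded at 1×10^5 per well on chamber glass slides, exposed 16 h (vehicle 1% v/v ethanol). Permeabilised with 0.1% Triton X-100 in PBS, fixed in methanol 30 min at -20°C, blocked in 5% BSA. Stained with DM1A anti-tubulin (1:20, 1 h RT), then FITC rabbit anti-mouse (1:200, 1 h RT). Mounted with DAPI and imaged by confocal microscopy; three separate experiments.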

[6] = test system: MCF7; test: Antimitotic activity in human MCF7 cells assessed as mitotic catastrophe at 500 nM after 16 hrs using DAPI staining based immunofluorescence analysis; format: functional, cell-based; in short: as §2
[7] = test system: MCF7; test: Cell cycle arrest in human MCF7 cells assessed as accumulation at sub-G1 phase at 500 nM after 48 hrs by propidium iodide staining based flow cytometric analysis (reference value: 1.65+/-0.38%); format: functional
[8] = test system: MCF7; test: Cell cycle arrest in human MCF7 cells assessed as accumulation at G1 phase at 500 nM after 48 hrs by propidium iodide staining based flow cytometric analysis (reference value: 60.22+/-3.1%); format: functional
[9] = test system: MCF7; test: Cell cycle arrest in human MCF7 cells assessed as accumulation at S phase at 500 nM after 48 hrs by propidium iodide staining based flow cytometric analysis (reference value: 8.77+/-0.9%); format: functional
[10] = test system: MCF7; test: Cell cycle arrest in human MCF7 cells assessed as accumulation at G2/M phase at 500 nM after 48 hrs by propidium iodide staining based flow cytometric analysis (reference value: 52.02+/-5.9%); format: functional
[11] = test system: MCF7; test: Cell cycle arrest in human MCF7 cells assessed as appearance of polyploidy at 500 nM after 48 hrs by propidium iodide staining based flow cytometric analysis (reference value: 8.33+/-2.5%); format: functional
[12] = test system: MCF7; test: Antiproliferative activity against ER expressing human MCF7 cells assessed as cell death at 10 uM after 72 hrs by LDH assay
[13] = test system: MCF7; test: Effect on microtubule network in human MCF7 cells assessed as microtubule depolymerization at 100 nM after 16 hrs by confocal microscopic analysis; format: functional, cell-based; in short: as §2
[14] = test system: MCF7; test: Antimitotic activity in human MCF7 cells assessed as mitotic catastrophe at 100 nM after 16 hrs using DAPI staining based immunofluorescence analysis; format: functional, cell-based; in short: as §2
[15] = test system: MCF7; test: Cell cycle arrest in human MCF7 cells assessed as accumulation at sub-G1 phase at 100 nM after 48 hrs by propidium iodide staining based flow cytometric analysis (reference value: 1.65+/-0.38%); format: functional
[16] = test system: MCF7; test: Cell cycle arrest in human MCF7 cells assessed as accumulation at G1 phase at 100 nM after 48 hrs by propidium iodide staining based flow cytometric analysis (reference value: 60.22+/-3.1%); format: functional
[17] = test system: MCF7; test: Cell cycle arrest in human MCF7 cells assessed as accumulation at S phase at 100 nM after 48 hrs by propidium iodide staining based flow cytometric analysis (reference value: 8.77+/-0.9%); format: functional
[18] = test system: MCF7; test: Cell cycle arrest in human MCF7 cells assessed as accumulation at G2/M phase at 100 nM after 48 hrs by propidium iodide staining based flow cytometric analysis (reference value: 52.02+/-5.9%); format: functional
[19] = test system: MCF7; test: Cell cycle arrest in human MCF7 cells assessed as appearance of polyploidy at 100 nM after 48 hrs by propidium iodide staining based flow cytometric analysis (reference value: 8.33+/-2.5%); format: functional

Row | SMILES | IC50 [1] | IC50 [2] | Activity [3] | other results
1 | COc1cc(N2C(=O)[C@H](c3ccccc3)[C@H]2c2ccc(OC)c(OC)c2OC)cc(OC)c1OC | 1120 nM | 1960 nM | 6.1% | 
2 | COc1cc(N2C(=O)C(c3ccccc3)C2(c2ccccc2)c2ccccc2)cc(OC)c1OC (stereo unspecified) | 3840 nM |  |  | 
3 | COc1ccc(C2(c3ccccc3)C(c3ccccc3)C(=O)N2c2cc(OC)c(OC)c(OC)c2)cc1 (stereo unspecified) | 430 nM |  |  | 
4 | COc1ccc(C2(c3ccc(OC)cc3)C(c3ccccc3)C(=O)N2c2cc(OC)c(OC)c(OC)c2)cc1 (stereo unspecified) | 640 nM |  |  | 
5 | CCOc1ccc([C@@H]2[C@@H](c3ccccc3)C(=O)N2c2cc(OC)c(OC)c(OC)c2)cc1 (relative stereo) | 220 nM | 830 nM | 5.4% | inhibition [4]: Active; Activity [5]: Active; Activity [6]: Active; Activity [7]: 13.97%; Activity [8]: 21.18%; Activity [9]: 9.49%; Activity [10]: 47.53%; Activity [11]: 7.4%
6 | COc1cc(N2C(=O)[C@H](c3ccccc3)[C@H]2c2ccc(F)cc2)cc(OC)c1OC (relative stereo) | 350 nM | 1140 nM | 0% | 
7 | COc1cc(N2C(=O)[C@H](c3ccccc3)[C@H]2c2ccc(N(C)C)cc2)cc(OC)c1OC (relative stereo) | 850 nM | 5660 nM |  | Activity [12]: 10.4%
8 | COc1cc(OC)c([C@@H]2[C@@H](c3ccccc3)C(=O)N2c2cc(OC)c(OC)c(OC)c2)c(OC)c1 (relative stereo) | 18700 nM | 5740 nM | 0% | 
9 | COc1cc([C@@H]2[C@@H](c3ccccc3)C(=O)N2c2cc(OC)c(OC)c(OC)c2)cc(OC)c1OC (relative stereo) | 69800 nM | 65600 nM | 0% | 
10 | COc1cc(OC)c([C@@H]2[C@@H](c3ccccc3)C(=O)N2c2cc(OC)c(OC)c(OC)c2)cc1OC (relative stereo) | 46900 nM | 38900 nM | 0% | 
11 | COc1ccc([C@@H]2[C@@H](c3ccccc3)C(=O)N2c2cc(OC)c(OC)c(OC)c2)cc1OC (relative stereo) | 460 nM | 530 nM | 0% | Activity [12]: 3%
12 | COc1ccc([C@@H]2[C@@H](c3ccccc3)C(=O)N2c2cc(OC)c(OC)c(OC)c2)cc1Br (relative stereo) | 1420 nM |  |  | 
13 | COc1cc(N2C(=O)[C@H](c3ccccc3)[C@H]2c2ccc3ccccc3c2)cc(OC)c1OC (relative stereo) | 440 nM |  |  | 
14 | COc1ccc(/C=C/[C@@H]2[C@@H](c3ccccc3)C(=O)N2c2cc(OC)c(OC)c(OC)c2)cc1 (relative stereo) | 1990 nM |  |  | 
15 | COc1ccc([C@@H]2[C@@H](c3ccccc3)C(=O)N2Cc2cc(OC)c(OC)c(OC)c2)cc1 (relative stereo) | 38600 nM |  |  | 
16 | COc1ccc(/C=C\c2cc(OC)c(OC)c(OC)c2)cc1O [COMBRETASTATIN A4] | 5 nM |  | 4.3% | inhibition [4]: Active; Activity [13]: Active; Activity [14]: Active; Activity [15]: 9.43%; Activity [16]: 23.57%; Activity [17]: 10.66%; Activity [18]: 52.02%; Activity [19]: 8.36%; Activity [12]: 5.5%
